In ChEMBL document CHEMBL4190252, “Synthesis, antitumor activity and CDK1 inhibiton of new thiazole nortopsentin analogues” (Eur J Med Chem, 2017):
Active and inactive are the calls of the source. No cut-off for these calls is given here.

Legend:
[1] = test system: MCF7; assay: Induction of apoptosis in human MCF7 cells assessed as early apoptotic cells at 5 x 10^-8 M after 72 hrs by Annexin V/propidium iodide double staining-based flow cytometry (reference value: 1%); type: functional
Outline: (§1)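 MCF-7 cells were grown in RPMI with 10% FBS, 2 mM L-glutamine and antibiotics at 37 °C in 5% CO2. They were seeded at 2.0 x 10^5 cells/cm2 in triplicate, left to adhere overnight, then treated for 72 h; DMSO 0.1% served as vehicle. Trypsinised cells at 2.0 x 10^5/mL were stained with annexin V-FITC and PI for 15 min at room temperature in the dark. At least 1.0 x 10^4 cells were gated into viable, early apoptotic, late apoptotic and necrotic quadrants.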

[2] = test system: MCF7; assay: Induction of apoptosis in human MCF7 cells assessed as viable cells at 5 x 10^-8 M after 72 hrs by Annexin V/propidium iodide double staining-based flow cytometry (reference value: 98.9%); type: functional; settings: MCF7, 72 h, read-out: Activity; outline: as §1
[3] = test system: MCF7; assay: Induction of apoptosis in human MCF7 cells assessed as necrotic cells at 5 x 10^-8 M after 72 hrs by Annexin V/propidium iodide double staining-based flow cytometry (reference value: 0.1%); type: functional; outline: as §1
[4] = test system: MCF7; assay: Cell cycle arrest in human MCF7 cells assessed as accumulation at G2/M phase at GI50 concentration after 48 hrs by propidium iodide-staining based flow cytometry; type: functional
Outline: (§2)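 Cells were trypsinized, washed in cold PBS, and 1 x 10^6 cells stained with 20 µg/ml PI plus 200 µg/ml RNase for 30 min at room temperature in the dark. At least 1x 10^4 cells were analysed by flow cytometry. Mean±SD of three experiments in triplicate.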

[5] = target: Cyclin-dependent kinase 1/cyclin B1 (Homo sapiens, UniProt P06493); assay: Inhibition of recombinant human full length His-tagged CDK1/cyclin B expressed in baculovirus expression system after 60 mins in presence of omnia peptide substrate by fluorescence based assay
Outline: (§3)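 Recombinant human CDK1/cyclin B in kinase buffer with Omnia peptide substrate, ATP and DTT, with inhibitor at 0.1–10 µM. Reactions ran for 60 min at 30 °C, with fluorescence read at ex 360/em 485 nm. Initial velocity came from the RFU-versus-time slope and was plotted against concentration for a dose-response IC50 fit. Values are mean±SD of two determinations.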

[6] = target: Cyclin-dependent kinase 1/cyclin B1 (Homo sapiens) (UniProt P06493+P14635); assay: Inhibition of recombinant human full length His-tagged CDK1/cyclin B expressed in baculovirus expression system at 0.1 to 10 uM after 60 mins in presence of omnia peptide substrate by fluorescence based assay; outline: as §3
[7] = test system: MCF7; assay: Cell cycle arrest in human MCF7 cells assessed as accumulation at G0/G1 phase at GI50 concentration after 48 hrs by propidium iodide-staining based flow cytometry (reference value: 63.5%); type: functional; outline: as §2

Sequence of Cyclin-dependent kinase 1/cyclin B1 (P06493 whole entry): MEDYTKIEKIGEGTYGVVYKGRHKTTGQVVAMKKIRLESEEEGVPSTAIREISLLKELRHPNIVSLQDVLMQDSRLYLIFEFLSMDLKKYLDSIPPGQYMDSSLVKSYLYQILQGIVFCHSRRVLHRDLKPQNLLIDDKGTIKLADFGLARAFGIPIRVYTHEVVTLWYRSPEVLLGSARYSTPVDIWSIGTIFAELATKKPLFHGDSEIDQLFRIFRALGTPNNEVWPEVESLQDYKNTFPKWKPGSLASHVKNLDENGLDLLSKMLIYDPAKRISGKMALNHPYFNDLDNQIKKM
Sequence of Cyclin-dependent kinase 1/cyclin B1 (P14635 whole entry, further chain): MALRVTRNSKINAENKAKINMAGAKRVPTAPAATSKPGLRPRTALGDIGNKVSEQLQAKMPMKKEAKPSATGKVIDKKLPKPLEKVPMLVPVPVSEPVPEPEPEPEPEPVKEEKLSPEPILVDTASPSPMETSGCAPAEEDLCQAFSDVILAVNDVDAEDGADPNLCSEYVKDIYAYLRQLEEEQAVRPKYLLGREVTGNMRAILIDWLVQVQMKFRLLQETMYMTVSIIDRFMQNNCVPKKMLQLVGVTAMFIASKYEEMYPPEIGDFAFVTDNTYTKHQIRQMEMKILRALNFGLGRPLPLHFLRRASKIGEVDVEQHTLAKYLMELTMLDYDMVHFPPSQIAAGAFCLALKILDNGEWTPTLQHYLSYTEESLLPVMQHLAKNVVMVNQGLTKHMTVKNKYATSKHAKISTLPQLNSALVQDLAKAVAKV
Sequence of Cyclin-dependent kinase 1/cyclin B1 (Homo sapiens) (P06493 whole entry, looked up): as the sequence (P06493 whole entry) above
Sequence of Cyclin-dependent kinase 1/cyclin B1 (Homo sapiens) (P14635 whole entry, looked up): as the sequence (P14635 whole entry, further chain) above

| Compound | Activity [1] | viability at 0.05 µM [2] | Activity [3] | Activity [4] | IC50 [5] | inhibition [6] | Activity [7] |
| --- | --- | --- | --- | --- | --- | --- | --- |
| COCCn1cc(-c2nc(-c3c[nH]c4ncccc34)cs2)c2cc(OC)ccc21 | 54.2% | 45.8% | 0% | >50% | 1140 nM | – | – |
| COCCn1cc(-c2csc(-c3c[nH]c4ccc(Br)cc34)n2)c2cccnc21 | – | – | – | – | – | inactive | 9% |
